Here are results for 8 compounds from ChEMBL document CHEMBL3244156, “Analgesic and tranquilizing activity of 5,8-disubstituted 1-tetralone Mannich bases” (1977).

Assay [1] deals with Mus musculus. Nature of the assay: Analgesic activity in mouse at 32 mg/kg, ip after 2 hrs by hot plate assay. The assay is classed as functional. The settings on record: route intraperitoneal. Put shortly: (§1)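 Mice dropped into a glass cylinder on an aluminum plate held at 57 °C. Timed from foot contact to first hind-foot flick, with a 10-s limit. Observed 0.5 and 2 h after treatment. Value is % of mice failing to react within the limit. At least ten mice per dose.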
In general terms: Hot-plate and tail-flick tests time the reaction to a heat stimulus.

The subject of assay [2] is Rattus norvegicus. Nature of the assay: Analgesic activity in rat assessed as median foot shock required to elicit flinch-jump at 32 mg/kg, ip after 2 hrs. The assay is classed as functional. The settings on record: route intraperitoneal. Put shortly: (§2)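 Series given just before and 0.5 and 2 h after ip dosing. Flinch, squeak and jump were scored. Value is the median shock (mA) that elicits a jump. At least five rats per dose.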

Assay [3] concerns Mus musculus. Nature of the assay: Analgesic activity in mouse assessed as tail-flick latency period at 32 mg/kg, ip after 2 hrs by tail flick test. The assay is classed as functional. The settings on record: route intraperitoneal.
Assay [4] relates to Rattus norvegicus. Nature of the assay: Analgesic activity in rat assessed as median foot shock required to elicit flinch-jump at 10 mg/kg, ip after 2 hrs. The assay is classed as functional. The settings on record: route intraperitoneal. Put shortly:
as §2

For assay [5], the system named is Canis familiaris. Nature of the assay: Analgesic activity in dog assessed as rippling of skin at 5 mg/kg, po after 2 hrs by radiant heat assay. The assay is classed as functional, Canis lupus familiaris. Put shortly: (§3)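 Dogs held in a harness with a shaved mid-back patch placed under a concealed radiant heat source. Endpoint is the latency from heat onset to skin "rippling". Baseline latency measured in each dog, then retested at 0.5 and 2 h after dosing. Result expressed as % of control.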

The test system of assay [6] is Rattus norvegicus. Nature of the assay: Analgesic activity in rat assessed as median foot shock required to elicit flinch-jump at 17.8 mg/kg, po after 2 hrs. The assay is classed as functional.
Assay [7] has as its system Mus musculus. Nature of the assay: Analgesic activity in mouse assessed as tail-flick latency period at 100 mg/kg, ip after 2 hrs by tail flick test. The settings on record: route intraperitoneal. The assay is classed as functional.
The test system of assay [8] is Mus musculus. Nature of the assay: Analgesic activity in mouse at 100 mg/kg, ip after 2 hrs by hot plate assay. The assay is classed as functional. The settings on record: route intraperitoneal. The method, boiled down:
as §1

Assay [9] is filed under the species Rattus norvegicus. Nature of the assay: Induction of tolerance development in rat assessed as median foot shock required to elicit flinch-jump. The assay is classed as functional, organism-based.
For assay [10], the system named is Canis familiaris. Nature of the assay: Analgesic activity in dog assessed as rippling of skin at 10 mg/kg, po after 2 hrs by radiant heat assay. The assay is classed as functional, Canis lupus familiaris. The method, boiled down:
as §3

Assay [11] relates to Rattus norvegicus. Nature of the assay: Neuroleptic activity in ip dosed rat assessed as drug required for blocking discriminated jump-out avoidance behavior in after 1 hr. The assay is classed as functional. Put shortly:
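Rats trained in discriminated jump-out avoidance and tested 1 h after dosing. Value is an estimated ED50 for blocking avoidance.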

Assay [12] is filed under the species Rattus norvegicus. Nature of the assay: Induction of cross-tolerance development in rat assessed as median foot shock required to elicit flinch-jump in presence of morphine. The assay is classed as functional, organism-based.
For assay [13], the system named is Mus musculus. Nature of the assay: Neuroleptic activity in ip dosed mouse assessed as inhibition of amphetamine-induced mortality. The assay is classed as functional. The method, boiled down:
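Aggregated mice in groups of ten given amphetamine. Value is an ED50 estimate for blocking lethality, bracketed between a dose where <5/10 died and a dose where >5/10 died.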

Assay [14] relates to Rattus norvegicus. Nature of the assay: Analgesic activity in ip dosed rat assessed as median foot shock required to elicit flinch-jump in presence of naloxone. The assay is classed as functional, organism-based.
In assay [15] the test system is Canis familiaris. Nature of the assay: Analgesic activity in dog assessed as rippling of skin at 5 mg/kg, ip after 2 hrs by radiant heat assay. The assay is classed as functional, Canis lupus familiaris. The settings on record: route intraperitoneal. Put shortly: as §3
Assay [16] relates to Mus musculus. Nature of the assay: Analgesic activity in mouse assessed as tail-flick latency period at 10 mg/kg, ip after 2 hrs by tail flick test. The assay is classed as functional. The settings on record: route intraperitoneal.
Assay [17] relates to Canis familiaris. Nature of the assay: Analgesic activity in dog assessed as rippling of skin at 1.62 mg/kg, sc after 2 hrs by radiant heat assay. The assay is classed as functional, Canis lupus familiaris. The settings on record: route subcutaneous. The method, boiled down:
as §3

In assay [18] the test system is Mus musculus. Nature of the assay: Analgesic activity in mouse at 10 mg/kg, ip after 2 hrs by hot plate assay. The assay is classed as functional. The settings on record: route intraperitoneal. Put shortly: as §1

Activity calls are given as the source filed them. The rule behind the calls is not given here.

A word on the ED50: it is the midpoint of the dose-response relation.

Take `COc1ccc(F)c2c1CCC(CN1CCCCC1)C2=O.Cl` (centres undefined): the results for the Activity in the assay with Mus musculus [1], in the assay on Rattus norvegicus [2] and with Mus musculus [3] were 60%, 1.6 mA and 10%, respectively.
As for `C=CCNCC1CCc2c(OC)ccc(Cl)c2C1=O.Cl` (centres undefined), the Activity with Mus musculus [1] is recorded as 0%; with Rattus norvegicus [4] it was 2.2 mA; with Rattus norvegicus [2] it was more than 2.2 mA; in the assay with Mus musculus [3], 0%.
As for `CCC(=O)O[C@](Cc1ccccc1)(c1ccccc1)[C@H](C)CN(C)C` [PROPOXYPHENE], the Activity is given as 100% in the assay with Canis familiaris [5], 1.2% in the assay on Rattus norvegicus [6], 70% in the assay on Mus musculus [7] and 30% in the assay with Mus musculus [8].
On to `COc1ccc(Cl)c2c1CCC(CN1CCCC1)C2=O.Cl` (centres undefined), for which the result in the assay listed under Rattus norvegicus [9] and in the assay listed under Rattus norvegicus [12] was inactive. Further, the Activity is 160% with Canis familiaris [10]; 0% in the assay on Mus musculus [7]; 1.2 mA with Rattus norvegicus [4]; more than 2.2 mA with Rattus norvegicus [2]; 30% with Mus musculus [8]. Also, the ED50 with Rattus norvegicus [11] was more than 178 mg/kg; in the assay with Mus musculus [13] it was 10 mg/kg. Besides, the result in the assay on Rattus norvegicus [14] was Active.
`COc1ccc(C)c2c1CCC(CN1CCCCC1)C2=O.Cl` (centres undefined): the Activity is recorded as 40% in the assay on Mus musculus [1], 2.2 mA with Rattus norvegicus [4], more than 2.2 mA in the assay on Rattus norvegicus [2] and 30% in the assay on Mus musculus [3].
Regarding `CCOC(=O)C1(c2ccccc2)CCN(C)CC1` [MEPERIDINE], the Activity in the assay with Canis familiaris [15] amounted to 150%; in the assay with Mus musculus [7] it was 70%; in the assay on Rattus norvegicus [2], 1.2 mA; in the assay with Mus musculus [8], 50%. In addition, the ED50 in the assay with Rattus norvegicus [11] is 10 mg/kg.
With `CCNCC1CCc2c(OC)ccc(Cl)c2C1=O.Cl` (centres undefined), the Activity in the assay on Mus musculus [1] is 40%; with Rattus norvegicus [4], 2.2 mA; with Rattus norvegicus [2], more than 2.2 mA; with Mus musculus [3], 0%.
As for `CN1CC[C@]23c4c5ccc(O)c4O[C@H]2[C@@H](O)C=C[C@H]3[C@H]1C5` [MORPHINE], the Activity in the assay on Mus musculus [16] was found to be 80%; in the assay on Rattus norvegicus [6], 1.2%; in the assay on Canis familiaris [17], 155%; in the assay with Mus musculus [18], 70%. Further, in the assay filed under Rattus norvegicus [9], the result was Active.
